# Compounds with a hit are over-represented: about 4.8% of the library has one in this group of screens.
# Beta cell apopt: beta cell apoptosis inhibition; INS-1E cytokine-induced death, ATP luminescence, 48 h; percent of positive-control rescue, neutral wells zero; protection from apoptosis, % (test concentration not listed); 300,000 tested, 0.8% active; AID 435005;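 active = Every replicate reaches about 75%, or at least half do and their mean reaches it too, limit read from the data; inconclusive = At least half of replicates reach the limit but their mean does not; inactive = Under half of replicates reach the limit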;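 also: 0% = cytokine-treated negative control wells and 100% = positive control rescue; higher means more ATP so stronger rescue from cytokine killing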
# Efflux pump mplx: antifungal efflux pump inhibition, Nile Red retention | S. cerevisiae Candida pump triplex | inhibition, % at 10 µM | 330,000 tested, 0.44% active | AID 485275;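 active = plate passing quality check with inhibition over a set limit, or well fluorescence over plate mean plus 4 SD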;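 also: Nile Red retained in pooled yeast measured as flow cytometry median fluorescence; 0% = buffer negative control and 100% = Enniatin B positive control; higher means more Nile Red kept so more efflux inhibition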
# SUMO Mot1 rescue: inhibitors of SUMOylation pathway: yeast Mot1-301 growth rescue; S. cerevisiae Mot1-301 growth rescue, ATP luminescence, 38.5C; percent above DMSO median, 100 means doubled; growth rescue, % at 18.8 µM; 320,000 tested, 1% active; AID 2716;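 active = every valid replicate shows activation above 250% relative to neutral control wells; inactive = the rest, any valid replicate at or below 250%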;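 also: OY570 slx delta 5 strain wells were the positive control but not used for scaling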
# CSC inhib: cancer stem cell inhibition; cancer stem cell-like cells viability, luminescence; AID 2717; 300,000 tested, 1.1% active; inhibition, % at 7.5 µM; in the data active = inhibition above about 75%; inconclusive = no clear call, values can overlap the other calls; tested in HMLE shEcad cells
# T cruzi repl: T. cruzi replication inhibition; T. cruzi beta-gal in NIH3T3, luminescence, 90 h; inhibition, % (no concentration beside the values); 300,000 tested, 1.4% active; AID 1885;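 active = mean inhibition across valid replicates above about 55%, limit read from the data; inconclusive = mean below that limit but half or more replicates reach it; inactive = mean below it, under half of replicates reach it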;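 also: signal also drops with host cell toxicity which is not excluded here; 0% = plate median of DMSO wells and 100% = zero luminescence signal; higher percent means less beta-gal luminescence so fewer parasites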
#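 Assay system: NIH/3T3 fibroblasts plus reporter T. cruzi. Amount: NIH/3T3 cells, 5,000 per well. Buffer or medium: DMEM, 2% fetal bovine serum. Doses: compound pinned at 50 nL/well, DMSO. Schedule: ≥90 h infection period, 3 h prior cell attachment. Signal: luminescent β-galactosidase signal after 60 min lysis. Read-out: parasite load inhibition, %.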
# WT yeast gro inh: growth inhibition of WT yeast, mitochondrial fusion screen; mitochondrial fusion phenotypic screen, WT strain; inhibition, % at 10 µM; 190,000 tested, 2.1% active; AID 1362; in the data active = inhibition above about 58%; tested in S. cerevisiae
# * marks the source's active call; other numbers are inactive results; u = inconclusive; x = no result shown; + = active, no number.
SMILES,Beta cell apopt,Efflux pump mplx,SUMO Mot1 rescue,CSC inhib,T cruzi repl,WT yeast gro inh
COc1cc(N/N=C/c2ccccc2O)ncn1,88*,0,1,23,-7,8
C/C=C(\C)CN1CCC(n2nccc2NC(=O)c2ccc(OC)cc2)CC1,-4,1,-18,7,66*,x
CCOC(=O)C1(CCOc2ccccc2)CCN(Cc2cccn2-c2cccnc2)CC1,7,0,34,8,60*,8
O=C(COc1ccccc1Cl)Nc1ccc(N2CCN(C(=O)c3ccccc3)CC2)cc1,x,0,10,13,27,x
COc1ccc(/C=C/C2=NN(Cc3ccccc3)C(=O)CC2)cc1,-4,0,-19,-2,7,12
Oc1c(C(c2cccs2)N2CCN(c3ccccc3)CC2)ccc2cccnc12 (stereo unspecified),109*,0,144,88*,x,7
C=CCOC(=O)C1=C[C@H](c2csc3ccccc23)C[C@H](OCc2ccc(CO)cc2)O1,1,x,-12,3,7,x
CC1=NN(c2ccccc2)C(=O)/C1=C\C=C1\N(C)c2ccccc2C1(C)C,19,0,-11,79*,26,37
O=C(CCCN1C(=O)/C(=C/c2ccccc2)SC1=S)NCCCn1ccnc1,121*,0,0,90*,-3,x
COC(=O)C1C(O)=C(C(C)=Nc2cccc3ccccc23)C(=O)CC1(C)C (stereo unspecified),-5,0,-5,-8,6,x
O=C(N/N=C/c1ccc(O)cc1O)/C(=C/c1ccccc1)CCO,85*,0,-17,97*,6,3
COc1cc(C(CCN2CCCC2)c2c(OC)cc(OC)c3c(-c4ccccc4)cc(=O)oc23)cc(OC)c1OC (stereo unspecified),-1,0,2,-11,58*,x
Clc1ccccc1OCCCCn1ccnc1,1,0,-9,1,63*,6
O=C(O)CCCCCN1C(=O)/C(=C\c2cn(-c3ccccc3)nc2-c2cccs2)SC1=S,1,0,4,103*,14,x
CCCOc1ccc(N2C(=O)CC(N3CCC(c4nncn4CC)CC3)C2=O)cc1 (stereo unspecified),1,0,307*,-2,-6,15
O=C(NCCCn1ccnc1)/C(=C\c1ccc(Br)cc1)NC(=O)c1ccccc1,-3,0,-7,-1,-4,x
COC(=O)c1cc(C(=O)OCC(=O)NCc2cccs2)cc([N+](=O)[O-])c1,0,0,18,-8,x,x
COc1ccc(CNCCC(c2ccc(OC(C)C)cc2)C(C)C)cc1OC (stereo unspecified),86*,0,4,-4,73*,18
COc1ccc(-c2csc(Nc3ccccc3)[n+]2Cc2ccccc2)cc1,7,0,14,23,18,21
COc1ccccc1CN1CC(C(=O)N(Cc2cnn(C)c2)C(C)C)CCC1=O (stereo unspecified),-4,0,2,-6,-1,x
COC(=O)c1c(NC(NC(=O)C(C)C)C(Cl)(Cl)Cl)sc2c1CCCC2 (stereo unspecified),5,0,-2,x,12,77*
CC12CCC(=O)N1C(C(=O)Nc1ccccc1N1CCOCC1)CS2 (stereo unspecified),x,0,-24,-6,-8,x
O=C(COc1ccccc1[N+](=O)[O-])Nc1ccc(NC(=O)c2cc3ccccc3o2)cc1,-2,0,-4,-2,18,-2
O=C(Nc1ccc2snnc2c1)Nc1cccc2ccccc12,41,0,0,29,16,89*
Cc1ccccc1OCC(=O)N(Cc1nc(-c2ccccc2)no1)C(C)C,-13,0,-22,10,28,10
SMILES,Beta cell apopt,Efflux pump mplx,SUMO Mot1 rescue,CSC inhib,T cruzi repl,WT yeast gro inh
CC(C)N(CCn1c(SCC(=O)N2CC(=O)Nc3ccccc32)nc2ccccc2c1=O)C(C)C,-3,0,-12,-11,69*,1
CCc1cccc(NC(=S)N(CCOC)C(C)c2ccco2)c1 (stereo unspecified),9,1,-8,12,-1,x
COC(=O)CNC(c1ccccc1)c1cc(Br)ccc1NC(=O)CCN1CCOCC1 (stereo unspecified),-11,0,13,18,68*,-4
CC(/C=C1\SC(=S)N(CCC(=O)Nc2ccccc2O)C1=O)=C\c1ccccc1,1,0,-8,-5,-14,x
C=CCN=C(NC#N)SCc1ccccc1Cl,-2,0,0,-1,x,-4
Cc1ccc(S[C@@H](CCN2CC[C@H](C)CCC2=O)c2ccccc2)cc1,-1,0,11,40,42,x
CCCOC(=O)c1c(NC(=O)CSc2nc(-c3ccco3)cc(C(F)(F)F)n2)sc(C(=O)OC)c1C,6,0,-3,16,25,4
COc1ccc(N(C)C(=O)c2ccc3c(Cl)c4c(nc3c2)CCCC4)c(OC)c1,0,0,-5,29,36,x
Cc1cc2c3c(c1)C1(C(=O)N3C(C)(C)CC2C)C(C#N)=C(N)Oc2cc(O)ccc21 (stereo unspecified),-3,1,-15,-9,66*,7
O=C1C(Cl)=C(NC(=O)c2ccccc2)C(=O)C(Cl)=C1NC(=O)c1ccccc1,x,0,2,x,68*,x
Cc1cc(C(=O)NNc2ccc(Cl)cc2)no1,-7,0,62,117*,37,x
O=c1cc(-c2ccccc2)[nH]n1-c1nc2ccccc2s1,5,0,-5,98*,1,-14
CN(C)CCCNC(=O)/C(=C\c1ccc(-c2ccc(Br)cc2)o1)NC(=O)c1ccccc1,12,0,22,14,27,-11
O=C(CCCOc1ccc(Cl)cc1Cl)N1CCCc2ccccc21,-13,0,102,-2,15,75*
CC(=O)Nc1c(-c2ccccc2)nc2cc(C)ccn12,1,0,3,-7,-22,x
CC(C)CC(=O)N1CCC(N(CCc2ccccc2)Cc2ccccc2)CC1,5,0,1,1,49,x
O=C1N/C(=N/N=C/c2ccccc2O)SC1Cc1ccc(F)cc1 (stereo unspecified),87*,0,-5,49,9,x
COc1ccc(/C=N/Nc2cc(C)nc3ccccc23)cc1,50,0,-5,32,64*,x
Cc1cccc(N(C(=O)C(F)(F)F)C(C(=O)NC2CCCCC2)c2cccs2)c1 (stereo unspecified),x,0,-1,x,59*,-6
CCN1C(=O)C(=Cc2cccc(OC)c2Oc2ccc([N+](=O)[O-])cc2[N+](=O)[O-])SC1=S,99*,0,-10,77*,15,x
COc1ccccc1OCC(=O)N/N=C1/SCC(=O)N1Cc1ccccc1,1,0,354*,1,-9,-15
N=C1S/C(=C\c2cccc3ccccc23)C(=O)N1c1ccc(F)cc1,10,0,-2,97*,-42,18
COc1ccccc1OCCN1CSC(=S)N(C)C1,-9,0,+,u,9,29
CCc1ccc(NC(=S)Nc2cccc3cnccc23)cc1,2,0,7,-15,4,61*
Cc1c(C(=O)OC(C)CCN(C)C)oc2ccccc12 (stereo unspecified),-1,0,1,-2,57*,-2
COc1cc(C(=O)Oc2cc(C)cc(C)c2)cc(OC)c1OC,-2,0,7,-6,2,-12

# High-throughput results deposited in PubChem BioAssay by several laboratories.
